According to ChEMBL document CHEMBL1138602, “Discovery of sodium 6-[(5-chloro-2-{[(4-chloro-2-fluorophenyl)methyl]oxy}phenyl)methyl]-2-pyridinecarboxylate (GSK269984A) an EP(1) receptor antagonist for the treatment of inflammatory pain” (Bioorg Med Chem Lett, 2009):
pIC50, pKi: −log10 of the molar value.

What was measured:
[1] = molecular target: T1, Prostaglandin E2 receptor EP1 subtype (Homo sapiens, UniProt P34995); assay: Antagonist activity at human recombinant EP1 receptor expressed in CHO cells assessed as luciferase activity by Schild assay; format: functional, cell-based; conditions: read-out: pA2 (converted)
T1 sequence (P34995 whole entry): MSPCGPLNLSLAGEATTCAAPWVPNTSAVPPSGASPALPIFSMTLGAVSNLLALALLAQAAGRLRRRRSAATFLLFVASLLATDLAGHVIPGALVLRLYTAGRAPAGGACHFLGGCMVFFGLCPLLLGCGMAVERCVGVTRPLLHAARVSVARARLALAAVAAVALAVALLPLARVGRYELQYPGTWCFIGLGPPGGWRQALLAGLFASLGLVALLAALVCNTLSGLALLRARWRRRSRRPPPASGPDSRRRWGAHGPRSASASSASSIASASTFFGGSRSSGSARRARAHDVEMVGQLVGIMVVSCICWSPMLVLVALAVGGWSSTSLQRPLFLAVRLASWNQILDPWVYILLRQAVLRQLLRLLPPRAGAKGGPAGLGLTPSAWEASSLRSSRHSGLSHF

Cytochrome P450 2C9 = Cytochrome P450 2C9 (Homo sapiens, UniProt P11712); assay: Inhibition of human CYP2C9; format: ADME
Outline: (§1)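 Inhibition of metabolism of fluorometric substrates (Cypex protocol); IC50 values are the mean of three experiments ± standard deviation.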

Cytochrome P450 2D6 = Cytochrome P450 2D6 (Homo sapiens, UniProt P10635); assay: Inhibition of human CYP2D6; format: ADME; outline: as §1
[2] = Ratio of drug level in brain to blood in complete Freund's adjuvant induced rat inflammatory pain model at 3 mg/kg, po bid for 5 days measured after 1 hr on day 5
[3] = Intrinsic clearance in cynomolgus monkey hepatocytes measured per gram of liver at 0.15 to 0.2 X 10^6 cells/ml cell density; format: ADME, cell-based, Macaca fascicularis, Hepatocyte
Outline: (§2)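 Intrinsic clearance in hepatocytes expressed as mL/min/g liver. Cell densities were 0.15–0.2 × 10^6 cells/mL or 0.54–0.7 × 10^6 cells/mL.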

[4] = molecular target: T1, Prostaglandin E2 receptor EP1 subtype; assay: Antagonist activity at human recombinant EP1 receptor expressed in CHO cells assessed as inhibition of PGE2-mediated intracellular calcium mobilization by FLIPR method; format: functional, cell-based
Outline: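 CHO cells recombinantly overexpressing human EP1 receptor; antagonism measured as block of PGE2-mediated intracellular Ca2+ mobilization. Values are the mean of at least three experiments with standard deviations.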

[5] = molecular target: T1, Prostaglandin E2 receptor EP1 subtype; assay: Displacement of [3H]PGE2 from human EP1 receptor expressed in CHO cells; format: cell-based
Outline: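 Radioligand binding with [3H]-PGE2 in CHO cells overexpressing human EP1 receptor. Values are the mean of at least three experiments with standard deviations.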

Hepatocyte [6] = assay: Intrinsic clearance in human hepatocytes measured per gram of liver at 0.15 to 0.2 X 10^6 cells/ml cell density; format: ADME, cell-based; outline: as §2
[7] = Permeability from apical to basolateral side of dog MDCK2 cells over expressing MDR1 after 1 hr; format: ADME, cell-based, Canis lupus familiaris, MDCK-II; conditions: MDCK-MDR1, read-out: permeability
Outline: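 MDCKII-MDR1 Pgp permeability assay; apical-to-basolateral Pexact permeability in nm/s, with efflux ratio also determined.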

[8] = Solubility in FeSSIF after 0.5 hrs; format: physicochemical
Outline: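 Solubility determined in water, FaSSIF and FeSSIF, all read at the 0.5 h time point.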

[9] = molecular target: Prostaglandin E2 receptor EP2 subtype (Homo sapiens, UniProt P43116); assay: Inhibition of EP2 receptor
[10] = molecular target: Prostaglandin F2-alpha receptor (Homo sapiens, UniProt P43088); assay: Inhibition of FP receptor
[11] = molecular target: Prostaglandin E2 receptor EP4 subtype (Homo sapiens, UniProt P35408); assay: Inhibition of EP4 receptor
Rattus norvegicus = assay: Antianalgesic activity against complete Freund's adjuvant induced inflammatory pain in rat assessed as reversal of hypersensitivity dosed as po bid for 5 days measured after 1 hr on day 5; format: functional
[12] = Drug level in blood of complete Freund's adjuvant-induced rat inflammatory pain model at 3 mg/kg, po administered after 23 hrs of adjuvant challenge measured after 1 hr; format: ADME, organism-based; design: dose 3 mg/kg, route oral; conditions: read-out: Drug uptake
Outline: (§3)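 CFA rat study: oral doses of 1, 3 or 10 mg/kg given 23 h after intraplantar adjuvant, samples 1 h post-dose. Blood values are the mean from seven animals. Brain values are the mean from three animals.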

[13] = Drug level in brain of complete Freund's adjuvant-induced rat inflammatory pain model at 3 mg/kg, po administered after 23 hrs of adjuvant challenge measured after 1 hr; format: ADME, organism-based; design: dose 3 mg/kg, route oral; conditions: read-out: Drug uptake; outline: as §3
[14] = Drug level in brain of complete Freund's adjuvant-induced rat inflammatory pain model at 10 mg/kg, po administered after 23 hrs of adjuvant challenge measured after 1 hr; format: ADME, organism-based; design: dose 10 mg/kg, route oral; conditions: brain, read-out: Drug uptake; outline: as §3
[15] = Ratio of drug level in brain to blood in complete Freund's adjuvant-induced rat inflammatory pain model at 1 mg/kg, po administered after 23 hrs of adjuvant challenge measured after 1 hr; format: ADME, organism-based; design: dose 1 mg/kg, route oral; conditions: brain and blood
Outline: (§4)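 Rat CFA inflammatory pain model: oral dosing at 1, 3 or 10 mg/kg 23 h after intraplantar adjuvant; blood and brain sampled 1 h post-dose from the same animal; Br:Bl ratio is the mean from three animals.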

[16] = Ratio of drug level in brain to blood in complete Freund's adjuvant-induced rat inflammatory pain model at 3 mg/kg, po administered after 23 hrs of adjuvant challenge measured after 1 hr; format: ADME, organism-based; design: dose 3 mg/kg, route oral; conditions: brain and blood; outline: as §4
[17] = Ratio of drug level in brain to blood of mouse at 0.5 mg/kg/hr administered by infusion for 12 hrs; conditions: brain and blood, intravenous
[18] = Drug level in rat brain at 0.5 mg/kg/hr administered by infusion for 12 hrs; format: ADME, organism-based; conditions: intravenous, read-out: Drug uptake
Outline: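 Steady-state 12 h infusion at 5 mL/kg/h to reach a target dose of 0.5 mg/kg/h; blood and brain concentrations measured. Data are the mean from three animals.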

[19] = Drug level in rat brain at 0.5 mg/kg/hr administered by infusion for 1 hrs; format: ADME, organism-based; conditions: intravenous, read-out: Drug uptake
Outline: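 Rat given a 1 h infusion; blood and brain concentrations measured.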

[20] = Drug level in Landrace pig blood at 0.5 mg/kg/hr administered by infusion for 1 hrs; format: ADME, organism-based, Sus scrofa; conditions: intravenous, read-out: Drug uptake
Outline: (§5)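 Landrace pig given a 1 h infusion; blood and brain concentrations measured in a single animal.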

[21] = Drug level in Landrace pig brain at 0.5 mg/kg/hr administered by infusion for 1 hrs; format: ADME, organism-based, Sus scrofa; conditions: intravenous, read-out: Drug uptake; outline: as §5
[22] = Ratio of drug level in brain to blood of Landrace pig at 0.5 mg/kg/hr administered by infusion for 1 hrs; conditions: brain and blood, intravenous
[23] = Clearance in Sprague-Dawley rat blood at 1 mg/kg administered by intravenous infusion for 1 hr; format: ADME, organism-based; design: dose 1 mg/kg, route intravenous
Outline: (§6)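 Intravenous administration as a 1 h infusion of a 1 mg/kg dose. Rats were male Sprague-Dawley; dogs were beagle; monkeys were cynomolgus. Blood clearance, Vss and half-life determined.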

[24] = Half life in Sprague-Dawley rat at 1 mg/kg administered by intravenous infusion for 1 hr; format: ADME, organism-based; design: dose 1 mg/kg, route intravenous; conditions: in vivo; outline: as §6
[25] = Oral bioavailability in Beagle dog at 3 mg/kg; format: ADME, organism-based, Canis lupus familiaris; conditions: in vivo
Outline: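 Single oral dose of 3 mg/kg in 1% (w/v) methylcellulose vehicle. Rats were male Sprague-Dawley; dogs were beagle. Bioavailability (Fpo) determined.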

[26] = Volume of distribution at steady state in cynomolgus monkey at 1 mg/kg administered by intravenous infusion for 1 hr; format: ADME, organism-based, Macaca fascicularis; design: dose 1 mg/kg, route intravenous; conditions: in vivo, read-out: Vdss
[27] = Oral bioavailability in cynomolgus monkey at 3 mg/kg; format: ADME, organism-based, Macaca fascicularis; conditions: in vivo
Hepatocyte [28] = assay: Intrinsic clearance in rat hepatocytes measured per gram of live; format: ADME, cell-based, Liver; outline: as §2

Chain of Prostaglandin F2-alpha receptor (P43088 whole entry): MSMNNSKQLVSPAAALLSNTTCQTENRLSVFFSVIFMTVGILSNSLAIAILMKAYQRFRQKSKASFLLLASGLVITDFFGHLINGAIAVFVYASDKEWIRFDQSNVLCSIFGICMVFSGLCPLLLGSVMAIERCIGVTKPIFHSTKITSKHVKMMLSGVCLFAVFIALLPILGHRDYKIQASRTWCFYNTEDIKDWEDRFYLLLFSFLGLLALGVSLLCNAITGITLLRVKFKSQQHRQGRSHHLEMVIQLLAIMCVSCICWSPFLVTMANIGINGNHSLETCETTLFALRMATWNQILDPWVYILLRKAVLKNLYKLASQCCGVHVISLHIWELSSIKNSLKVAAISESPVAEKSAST
Chain of Cytochrome P450 2C9 (P11712 whole entry): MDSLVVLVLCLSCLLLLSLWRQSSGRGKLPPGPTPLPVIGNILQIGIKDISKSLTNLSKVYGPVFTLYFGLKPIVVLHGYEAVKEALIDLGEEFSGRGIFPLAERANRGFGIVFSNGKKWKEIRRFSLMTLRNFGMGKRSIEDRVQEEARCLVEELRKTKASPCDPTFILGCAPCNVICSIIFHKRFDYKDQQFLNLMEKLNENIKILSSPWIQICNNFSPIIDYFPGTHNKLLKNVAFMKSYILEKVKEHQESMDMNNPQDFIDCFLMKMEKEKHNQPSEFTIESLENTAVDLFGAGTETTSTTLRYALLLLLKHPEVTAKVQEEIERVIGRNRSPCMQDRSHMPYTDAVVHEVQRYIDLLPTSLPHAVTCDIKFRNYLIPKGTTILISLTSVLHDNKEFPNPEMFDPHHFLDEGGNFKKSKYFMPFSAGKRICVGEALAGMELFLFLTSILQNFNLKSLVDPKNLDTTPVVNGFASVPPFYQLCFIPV
Chain of Cytochrome P450 2D6 (P10635 whole entry): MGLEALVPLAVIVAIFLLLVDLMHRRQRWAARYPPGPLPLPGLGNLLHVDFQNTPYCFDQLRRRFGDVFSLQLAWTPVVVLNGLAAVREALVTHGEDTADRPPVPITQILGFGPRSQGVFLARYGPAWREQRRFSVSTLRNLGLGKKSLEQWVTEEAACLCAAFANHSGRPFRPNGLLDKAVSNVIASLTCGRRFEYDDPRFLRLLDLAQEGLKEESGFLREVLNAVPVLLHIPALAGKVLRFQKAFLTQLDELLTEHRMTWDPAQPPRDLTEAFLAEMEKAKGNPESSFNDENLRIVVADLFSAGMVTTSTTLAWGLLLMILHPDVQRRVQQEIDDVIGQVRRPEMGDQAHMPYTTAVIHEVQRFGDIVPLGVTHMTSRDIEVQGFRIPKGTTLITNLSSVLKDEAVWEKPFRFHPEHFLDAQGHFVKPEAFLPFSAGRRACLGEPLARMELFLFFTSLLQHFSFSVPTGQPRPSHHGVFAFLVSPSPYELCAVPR
Chain of Prostaglandin E2 receptor EP2 subtype (P43116 whole entry): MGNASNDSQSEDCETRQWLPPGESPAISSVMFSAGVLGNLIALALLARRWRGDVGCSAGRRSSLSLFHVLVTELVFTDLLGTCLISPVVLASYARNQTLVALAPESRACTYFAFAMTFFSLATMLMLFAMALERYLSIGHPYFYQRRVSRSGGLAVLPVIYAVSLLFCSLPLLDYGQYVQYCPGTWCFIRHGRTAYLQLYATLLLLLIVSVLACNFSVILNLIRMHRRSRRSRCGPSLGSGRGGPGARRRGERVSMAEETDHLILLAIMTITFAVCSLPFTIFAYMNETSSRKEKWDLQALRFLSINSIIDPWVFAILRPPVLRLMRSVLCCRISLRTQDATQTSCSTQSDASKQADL
Chain of Prostaglandin E2 receptor EP4 subtype (P35408 whole entry): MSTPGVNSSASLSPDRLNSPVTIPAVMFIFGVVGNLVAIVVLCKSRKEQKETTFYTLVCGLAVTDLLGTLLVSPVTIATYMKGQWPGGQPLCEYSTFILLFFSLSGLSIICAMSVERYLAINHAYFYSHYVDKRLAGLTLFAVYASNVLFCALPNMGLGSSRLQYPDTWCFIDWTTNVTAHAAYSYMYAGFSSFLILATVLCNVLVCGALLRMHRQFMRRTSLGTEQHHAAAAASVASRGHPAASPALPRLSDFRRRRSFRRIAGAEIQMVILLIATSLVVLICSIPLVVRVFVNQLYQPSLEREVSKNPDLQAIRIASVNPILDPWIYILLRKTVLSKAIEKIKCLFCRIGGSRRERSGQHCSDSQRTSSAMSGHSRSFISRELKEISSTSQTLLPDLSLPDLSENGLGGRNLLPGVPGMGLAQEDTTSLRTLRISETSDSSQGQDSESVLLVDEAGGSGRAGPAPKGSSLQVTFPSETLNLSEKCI

Kb [1]: 7.94 nM | pIC50 (Cytochrome P450 2C9): 5.10 | pIC50 (Cytochrome P450 2D6): < 4.00 | Kp at 1 hr [2]: 0.34 | CL [3]: 4.8 mL/min/g | pKi [4]: 8.10 | pIC50 [5]: 7.90 | CL (Hepatocyte [6]): 3.7 mL/min/g | Papp A→B at 1 h [7]: 70 ×10⁻⁶ cm/s | solubility at 0.5 h [8]: 358 µg/mL | pIC50 [9]: 5.80 | pIC50 [10]: < 5.00 | pIC50 [11]: < 5.00 | concentration at 1 h [12]: 415 nM | concentration at 1 h [13]: 175 nM | concentration at 1 h [14]: 501 nM | Kp at 1 h [15]: 0.37 | Kp at 1 h [16]: 0.37 | Kp at 12 h [17]: 0.28 | concentration at 12 h [18]: 225 nM | concentration at 1 h [19]: 374 nM | concentration at 1 h [20]: 2300 nM | concentration at 1 h [21]: 627 nM | Kp at 1 h [22]: 0.27 | clearance [23]: 19 mL/min/kg | half-life [24]: 138 min | bioavailability [25]: 39% | Vd [26]: 0.6 L/kg | bioavailability [27]: 7% | clearance (Hepatocyte [28]): 2.1 mL/min/g
SMILES: O=C([O-])c1cccc(Cc2cc(Cl)ccc2OCc2ccc(Cl)cc2F)n1.[Na+]
ED50 (Rattus norvegicus): 3 mg/kg
